# PMI act – increases human mannose-6-phosphate isomerase activity | activation factor at 20 µM | 0.005% of 190,000 active | P34949 | purified human PMI, coupled resazurin fluorescence, 20 min; stronger effect = higher value; 1 = vehicle control, 0 substrate-free wells;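 active = activation factor of 2 or more at 20 µM, relative to plate controls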
# WT yeast gro inh – growth inhibition of WT yeast, mitochondrial fusion screen. mitochondrial fusion phenotypic screen, WT strain. inhibition, % at 10 µM. 2.1% of 190,000 active. AID 1362; in the data active = inhibition above about 58%; tested in S. cerevisiae
# PMI act hi M6P – PMI (human) activation, high substrate; P34949; AID 1216; 0.34% of 190,000 active; activation factor at 20 µM; coupled PMI enzyme assay, resazurin fluorescence, 20 min; stronger effect = higher value; 1 = untreated enzyme, 0 = substrate-free blank;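 active = activation factor of 2 or more at 20 µM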
#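 Test system – human PMI in coupled enzyme assay · Timing – 20 min incubation at room temperature · Detection – Diaphorase-driven resazurin-to-resorufin fluorescence, excitation 544, emission 590 nm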
# L major viab – inhibitors of Leishmania major promastigote growth. inhibition, % at 10 µM. Leishmania major promastigotes, resazurin fluorescence viability. AID 1063. 9% of 200,000 active; in the data active = inhibition above about 50%;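 also: promastigotes grown with compound for 44 hours at 28 °C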
# m-calpain inh – blocks pig calpain II enzyme activity; purified calpain II, fluorogenic peptide substrate, 30 min; inhibition, % at 16 µM; 0.37% of 220,000 active;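 active = inhibition above about 50%, limit read from the data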
# Rad51 HR inh – Rad51 (human) homologous recombination inhibition | inhibition, % at 10 µM | hRad51 DNA strand exchange, fluorescence dequenching | Q06609 | 0.085% of 200,000 active;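 active = inhibition above 40% at the single screening dose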
# Target sequence (Q06609 whole entry, looked up): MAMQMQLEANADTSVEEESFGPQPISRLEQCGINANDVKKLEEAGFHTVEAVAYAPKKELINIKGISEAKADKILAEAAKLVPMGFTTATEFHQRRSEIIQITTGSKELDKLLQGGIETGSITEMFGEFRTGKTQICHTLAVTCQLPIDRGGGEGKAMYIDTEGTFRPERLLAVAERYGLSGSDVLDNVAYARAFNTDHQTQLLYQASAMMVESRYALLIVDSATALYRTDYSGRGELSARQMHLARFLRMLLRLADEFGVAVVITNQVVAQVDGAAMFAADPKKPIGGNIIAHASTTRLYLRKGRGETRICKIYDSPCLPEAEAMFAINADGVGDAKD
#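 Read-out basis: percent inhibition relative to plate controls and blanks / Assay system: human Rad51 nucleoprotein filaments preassembled on unlabelled ssDNA / Timing: filaments 15 min 37 °C, then compound 30 min / Control set: per-plate controls and blanks / Technique: fluorescence dequenching at 485/520 nm / Compound: 10 µM final, single point / Also added: Fluorescein- and BHQ1-tagged 47-mer duplex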
# A number is an active result; . = inactive; / = not tested or not shown. This is a sample that favours compounds with a hit; in the whole collection about 9.8% have one here.
SMILES,PMI act,WT yeast gro inh,PMI act hi M6P,L major viab,m-calpain inh,Rad51 HR inh
Cc1cccc(OCC(=O)Nc2ccc3nc(C)sc3c2)c1,.,59.4,.,.,.,.
CCOC(=O)N1CCC(N2CCN(S(=O)(=O)c3ccc4ccccc4c3)CC2)CC1,.,.,.,98,.,.
O=C(c1ccc(CSc2ccccc2)cc1)N1CCN(c2ccccc2)CC1,.,70.1,.,.,.,.
c1ccc(-c2oc3ncnc(NCCCn4ccnc4)c3c2-c2ccccc2)cc1,.,72.5,.,100.0,.,.
COc1ccc(C2CC(c3c(-c4ccccc4)c4cc(Cl)ccc4[nH]c3=O)=NN2C(=O)CCC(=O)O)cc1 (centres undefined),.,.,.,.,.,.
C=CCOc1ccnc(-c2ccccc2)n1,/,/,/,/,.,.
Cc1ccc(-c2nnc3cccc(Cl)n23)cc1,.,.,.,.,.,/
C=CCc1cc(C=O)cc(OCC)c1O,.,.,.,.,.,.
Cc1nc(C(=O)Nc2cccc(Cl)c2)nn1-c1cc(OC(C)C)c(Cl)cc1Cl,.,66.7,.,.,.,.
Fc1ccc(C(c2nnnn2C2CCCC2)N2CCN(Cc3ccccc3)CC2)cc1 (centres undefined),.,.,.,.,.,.
CCOC(=O)Cn1c(=O)oc2cc(S(=O)(=O)Nc3cc(OCC)ccc3OCC)ccc21,.,/,.,71,.,.
CC(C)(C)n1nnnc1C(c1cccnc1)N1CCN(c2cccc(C(F)(F)F)c2)CC1 (centres undefined),.,.,.,94.8,.,.
CNC(=O)CN(c1cc(OCCOC)c(Cl)cc1Cl)S(=O)(=O)c1ccc(OC)cc1,.,.,.,.,.,.
COc1ccc(C(=O)NNC(=O)C2CCCN(C3CC(=O)N(c4ccccc4)C3=O)C2)cc1 (centres undefined),/,/,/,/,.,.
CC1C(=O)C(C)C(c2ccc3c(c2)OCO3)NC1c1ccc2c(c1)OCO2 (centres undefined),.,.,.,.,.,.
COc1ccc(C2C(C#N)=C(N)Oc3cc(C)[nH]c(=O)c32)cc1OC (centres undefined),/,/,/,/,.,/
CCOC(=O)C(NC(C)=O)C(=O)Nc1ccc(C)cc1C (centres undefined),.,.,.,.,.,.
O=C(CC(=O)c1ccccc1O)c1cccc(F)c1,.,.,.,98,.,.
CCOC(=O)CN(C(=O)CSc1nnc(Cc2ccccc2)n1-c1ccc(C)cc1)c1ccccc1,.,.,.,99.0,.,.
Cc1cccc(-c2nc3cc(NC(=O)C4CCCO4)ccc3o2)c1 (centres undefined),.,.,.,74.9,.,/
CC(C)C(=O)OC1CCS(=O)(=O)c2sccc21 (centres undefined),.,.,.,.,.,.
S=C(Nc1ccc(Cl)c(Cl)c1)NC1CCN(Cc2ccccc2)CC1,.,74,.,95,.,.
CN(C(=O)c1cccs1)c1ccc(OCC(=O)Nc2ccc(C(=O)O)cc2)cc1,/,/,/,/,.,/
O=C1C2C3c4ccccc4C(c4ccccc43)C2C(=O)N1/N=C/c1cccc(O)c1 (centres undefined),.,.,.,97.0,.,.
CN(C)S(=O)(=O)c1cc(NC(=O)c2cc(=O)[nH]c3ccccc23)ccc1Cl,.,.,.,.,.,.
SMILES,PMI act,WT yeast gro inh,PMI act hi M6P,L major viab,m-calpain inh,Rad51 HR inh
Cc1ncc([N+](=O)[O-])n1CC(O)CCl (centres undefined),.,.,.,.,.,.
Cc1ccc(C)c(-n2nnnc2SCC(=O)NNC(=O)c2ccco2)c1,.,.,.,.,.,.
CC(=O)N1N=C(c2ccccc2OC(=O)/C=C/c2ccccc2)CC1c1ccccc1 (centres undefined),/,/,/,/,.,/
COC(=O)C1=C(C)NC2=C(C(=O)CC(C)(C)C2)C1c1ccccn1 (centres undefined),.,.,.,.,.,.
COc1ccc(CCNC(=O)CSc2ccc(Br)cc2)cc1OC,.,.,.,.,.,.
S=C(NCc1cccnc1)Nc1ccc(Cl)c(Cl)c1,.,.,.,98,.,.
CC(NCc1cccc(OCc2ccccc2)c1)C(O)c1ccccc1 (centres undefined),.,.,.,100,.,.
CCN(CC(=O)Nc1cccc(C#N)c1)CC(=O)Nc1cccc(OC)c1,.,.,.,.,.,.
Cc1ccc(N(CC(=O)NCCc2ccc(F)cc2)S(=O)(=O)c2ccc(Cl)c([N+](=O)[O-])c2)c(C)c1,.,.,.,54,.,.
CC(Oc1ccc(Br)cc1)c1nc2c3ccccc3nc(=S)n2[nH]1 (centres undefined),.,.,.,.,.,.
C=CCn1c(C)cc(C(=O)Cn2ncc(Cl)c(Cl)c2=O)c1C,.,.,.,87,.,.
COc1ccccc1NC(=O)/C=C1\NC(=O)CS1,.,.,.,88,.,.
COc1ccc(CCNC(=O)c2cc(-c3ccncc3)nc3c(Cl)cccc23)cc1OC,.,.,.,51,.,.
O=C1NC2(CCN(Cc3ccccc3)CC2)Oc2ccccc21,.,.,.,.,.,/
COc1ccc(NS(=O)(=O)c2cc(C)ccc2C)cc1,.,/,.,.,.,.
CC(=O)Oc1c(C)cc(Cl)cc1C(=O)Nc1ccc([N+](=O)[O-])cc1Cl,.,85,.,.,.,/
O=C(CSc1nnc(-c2ccncc2)n1Cc1ccco1)OC1CCCCC1,.,.,.,81,.,.
CCOC(Cn1c(-c2ccc(OC)cc2)nc2ccccc21)OCC,.,.,.,64,.,.
COc1ccc2c(=O)c(Oc3ccc(C(=O)O)cc3)c(C(F)(F)F)oc2c1,.,.,.,.,.,.
Cc1ccccc1Nc1scc(-c2ccc(Cl)cc2)[n+]1-c1ccccc1C,.,59,.,.,50,.
CN1/C(=C\C(=O)Nc2ccc(Cl)cc2)C(C)(C)c2ccccc21,.,79.3,.,.,.,.
Cn1c(N)c(S(=O)(=O)c2ccc(Br)cc2)c2nc3ccccc3nc21,.,.,.,75,.,.
CCOC(=O)c1c(N)sc(C(=O)Nc2ccccc2)c1C,.,.,.,58,.,.
CCc1cccc(CC)c1NC(=O)/C(C#N)=C/c1ccccc1C(F)(F)F,.,68.4,.,97.4,.,.
Cc1ccc2[nH]c(=O)c(CN(C(=O)c3cccc([N+](=O)[O-])c3)C(C)C)cc2c1,/,/,/,/,.,/
CC(=O)NC(Cc1ccccc1)C(=O)OCC(=O)c1ccccc1 (centres undefined),.,.,.,.,.,.
CC(/C=C/c1ccccc1)=N\NC(=O)c1ccc2c(c1)OCCO2,.,.,.,.,.,/
CCOC(=O)CNCCC(=O)c1ccc(Br)cc1,.,.,.,63,.,.
CCn1cnc2c1c(=O)n(CC(=O)N1CCc3ccccc31)c(=O)n2Cc1ccccc1,.,.,.,.,.,.
Cc1ccc(-c2nn(C)c(=O)c3ccccc23)cc1S(=O)(=O)NCCN(C)C,.,.,.,.,.,.
